A short description of assay [1]: RPL19A-GFP modulators, yeast TOR pathway, confirmation, cell-based, S. cerevisiae, flow cytometry, cherry picks, mother/daughter gates (AID 2270;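 active = GFP response below 50% of the DMSO control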). The conditions noted are these: S. cerevisiae RPL19A-GFP strain, 3 h, at 10 µM, stronger effect = lower value, 100 = same GFP as DMSO wells. For orientation: In flow cytometry, cells or beads pass a laser one at a time.
Assay [2] is described as follows: LAP4-GFP expression modulators in yeast, confirmation, cell-based, cherry picks, flow cytometry, mother/daughter gates (AID 2271;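 active = GFP response above 150% of the DMSO control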;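 note: ratio of sample to DMSO plate mean so 100% equals DMSO level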). The conditions noted are these: S. cerevisiae LAP4-GFP strain, 3 h, at 10 µM, stronger effect = higher value, 100 means same as DMSO control. The gist of the method:
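Measured by: GFP by flow cytometry. Test system: GFP-fusion yeast strain. Input: yeast cells seeded at OD600 of 0.2. Timing: 30 °C, 3 h compound incubation, rotating. Buffer or medium: synthetic complete medium for yeast. Benchmarks: DMSO-only negative wells, rapamycin 400 ng/mL positive wells. Compound: 10 µM single dose.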

Assay [3] in a line: modulators of MEP2-GFP levels in yeast, confirmation, S. cerevisiae, flow cytometry GFP, cherry picks (AID 2272;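 active = GFP response above 150% of the DMSO control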;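 note: ratio of well signal to plate DMSO mean so 100% equals DMSO level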). The conditions noted are these: S. cerevisiae MEP2-GFP strain, 3 h, at 10 µM, stronger effect = higher value.
Assay [4] is described as follows: AGP1-GFP expression modulators, hit retest, confirmation, cell-based, flow cytometry, S. cerevisiae, cherry picks (AID 2273).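 Note: median GFP channel fluorescence over the whole cell population gate.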 The conditions noted are these: S. cerevisiae AGP1-GFP strain, 3 h, at 10 µM.
Assay [5] can be described thus: modulators of CIT2-GFP expression in yeast, confirmation, S. cerevisiae, GFP fusion, cherry picks, mother/daughter gates (AID 2274). The conditions noted are these: S. cerevisiae CIT2-GFP strain, flow cytometry, 3 h, at 10 µM, stronger effect = higher value.
Where [6] appears, read: measured here: daughter cell gate.
The mark [7] stands for this setting: measured here: mother cell gate.
Setting [8] is: measured here: daughter cell gate response.
[9] abbreviates: measured here: mother cell gate response.

Here are results for 15 compounds from PubChem BioAssay.

Each structure is given as a SMILES string. The source made the active and inactive calls.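 Rule for the calls, unless noted: active = GFP response above 150% of the DMSO level; inconclusive = fewer than 70 events counted for a yeast strain; inactive = the rest.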

For `CCCOc1ccc(N2C(=O)CC(SCCN)C2=O)cc1` (stereo not given), the GFP response vs DMSO in assay [1] was 93.5% (inactive); in assay [1] (setting [6]), 92.9%; in assay [1] (setting [7]) it was 94.6%; in assay [3], 98.3% (inactive). For the same compound, the values for the GFP response relative to DMSO in assay [2], in assay [2] (setting [8]) and in assay [2] (setting [9]) were 101% (inactive), 102% and 99.3%, respectively. For the same compound, the GFP response, % of DMSO was 92.3% (inactive) in assay [4], 98.3% (inactive) in assay [5], 101% in assay [5] (setting [6]) and 96.1% in assay [5] (setting [7]).

With `COc1ccc(C2=NN(S(C)(=O)=O)C(c3ccc4nccnc4c3)C2)cc1` (stereo not given), the GFP response vs DMSO in assay [1] was 101% (inactive); in assay [1] (setting [6]), 99.8%; in assay [1] (setting [7]) it was 102%; in assay [3], 102% (inactive). In addition, the results for the GFP response relative to DMSO in assay [2], in assay [2] (setting [8]) and in assay [2] (setting [9]) were 99.8% (inactive), 103% and 103%, respectively. Besides, the GFP response, % of DMSO in assay [4] is 97.6% (inactive); in assay [5], 92.6% (inactive); in assay [5] (setting [6]) it was 93.2%; in assay [5] (setting [7]), 91.2%.

As for `COc1cc(/C=C/C(=O)c2c(O)ccc3c(C)cc(=O)oc23)ccc1O`, the GFP response vs DMSO in assay [1] is 95% (inactive); in assay [1] (setting [6]) it was 94.4%; in assay [1] (setting [7]), 95.8%; in assay [3], 98.3% (inactive). Further, the results for the GFP response relative to DMSO in assay [2], in assay [2] (setting [8]) and in assay [2] (setting [9]) were 124% (inactive), 120% and 130%, respectively. The GFP response, % of DMSO in assay [4] was 92.5% (inactive); in assay [5], 96.9% (inactive); in assay [5] (setting [6]) it was 101%; in assay [5] (setting [7]) it was 93.8%.

Turning to `COc1ccc(C2N(c3ccc(Cl)cc3)N=C(C(C)=O)N(C)N2C(C)=O)cc1` (stereo not given), the GFP response vs DMSO is 100% (inactive) in assay [1], 99.6% in assay [1] (setting [6]), 100% in assay [1] (setting [7]) and 101% (inactive) in assay [3]. The GFP response relative to DMSO in assay [2] was 104% (inactive); in assay [2] (setting [8]) it was 101%; in assay [2] (setting [9]) it was 103%. Further, the GFP response, % of DMSO is 101% (inactive) in assay [4], 106% (inactive) in assay [5], 106% in assay [5] (setting [6]) and 106% in assay [5] (setting [7]).

`Cc1cccc2c1NC(=O)/C2=C\C(=O)c1cccs1`: the GFP response vs DMSO was 97.2% (inactive) in assay [1], 91.1% in assay [1] (setting [6]), 89.1% in assay [1] (setting [7]) and 104% (inactive) in assay [3]. For the same compound, the GFP response relative to DMSO is 164% (active) in assay [2], 148% in assay [2] (setting [8]) and 160% in assay [2] (setting [9]). Also, the GFP response, % of DMSO in assay [4] is 107% (inactive); in assay [5] it was 92.6% (inactive); in assay [5] (setting [6]) it was 99.7%; in assay [5] (setting [7]), 83.7%.

Turning to `Cc1cc(-c2csc3nc[nH]c(=S)c23)cc(C)c1C`, the GFP response vs DMSO in assay [1] was 96.3% (inactive); in assay [1] (setting [6]) it was 98.1%; in assay [1] (setting [7]), 95%; in assay [3], 127% (inactive). Besides, the GFP response relative to DMSO is 112% (inactive) in assay [2], 114% in assay [2] (setting [8]) and 109% in assay [2] (setting [9]). Further, the GFP response, % of DMSO in assay [4] was 118% (inactive); in assay [5], 106% (inactive); in assay [5] (setting [6]), 110%; in assay [5] (setting [7]), 104%.

As to `CCN(CC)C(=O)Cn1c(C)c(/C=C/c2cc[n+](C)cc2)c2ccccc21`, the GFP response vs DMSO in assay [1] was 107% (inactive); in assay [1] (setting [6]) it was 106%; in assay [1] (setting [7]) it was 106%; in assay [3] it was 126% (inactive). Moreover, the values for the GFP response relative to DMSO in assay [2], in assay [2] (setting [8]) and in assay [2] (setting [9]) were 108% (inactive), 110% and 107%, respectively. Further, the GFP response, % of DMSO in assay [4] is 98.6% (inactive); in assay [5], 109% (inactive); in assay [5] (setting [6]) it was 110%; in assay [5] (setting [7]) it was 105%.

For `Nc1ccc(S(=O)(=O)c2ccccc2)nc1`, the GFP response vs DMSO in assay [1] is 103% (inactive); in assay [1] (setting [6]) it was 104%; in assay [1] (setting [7]) it was 104%; in assay [3] it was 104% (inactive). In addition, the GFP response relative to DMSO is 99.8% (inactive) in assay [2], 98.7% in assay [2] (setting [8]) and 99.3% in assay [2] (setting [9]). Also, the GFP response, % of DMSO in assay [4] was 95.7% (inactive); in assay [5], 95.2% (inactive); in assay [5] (setting [6]), 94.8%; in assay [5] (setting [7]) it was 94.4%.

Turning to `Cc1ccnc(N2C(=O)c3cccc4c([N+](=O)[O-])ccc(c34)C2=O)c1`, the GFP response vs DMSO is 102% (inactive) in assay [1], 101% in assay [1] (setting [6]), 95% in assay [1] (setting [7]) and 318% (active) in assay [3]. The GFP response relative to DMSO in assay [2] was 182% (active); in assay [2] (setting [8]), 177%; in assay [2] (setting [9]) it was 178%. In addition, the GFP response, % of DMSO is 123% (inactive) in assay [4], 177% (active) in assay [5], 159% in assay [5] (setting [6]) and 164% in assay [5] (setting [7]).

Take `CCc1cc(=O)oc2c(CN3CCCC3)c(O)c(Cl)cc12`: the GFP response vs DMSO in assay [1] is 97.6% (inactive); in assay [1] (setting [6]), 101%; in assay [1] (setting [7]), 95.8%; in assay [3] it was 110% (inactive). Moreover, the GFP response relative to DMSO in assay [2] is 104% (inactive); in assay [2] (setting [8]), 105%; in assay [2] (setting [9]), 100%. Besides, the GFP response, % of DMSO is 98.4% (inactive) in assay [4], 107% (inactive) in assay [5], 105% in assay [5] (setting [6]) and 102% in assay [5] (setting [7]).

With `C/C(=N\NC(=O)c1cccc(Br)c1)c1ccccn1`, the GFP response vs DMSO in assay [1] was 108% (inactive); in assay [1] (setting [6]), 97.6%; in assay [1] (setting [7]) it was 102%; in assay [3] it was 122% (inactive). Besides, the GFP response relative to DMSO was 163% (active) in assay [2], 149% in assay [2] (setting [8]) and 166% in assay [2] (setting [9]). For the same compound, the GFP response, % of DMSO in assay [4] was 97.3% (inactive); in assay [5] it was 108% (inactive); in assay [5] (setting [6]), 101%; in assay [5] (setting [7]) it was 101%.

For `COC(=O)c1ccc(N2C(=O)CC(SCCN)C2=O)cc1` (stereo not given), the GFP response vs DMSO in assay [1] was 98.7% (inactive); in assay [1] (setting [6]), 100%; in assay [1] (setting [7]), 98.4%; in assay [3], 101% (inactive). Also, the GFP response relative to DMSO was 98.9% (inactive) in assay [2], 102% in assay [2] (setting [8]) and 100% in assay [2] (setting [9]). Moreover, the GFP response, % of DMSO in assay [4] was 103% (inactive); in assay [5], 100% (inactive); in assay [5] (setting [6]), 103%; in assay [5] (setting [7]), 99.3%.

`Cc1cc(O)c(C(=O)/C=C/c2ccccc2)c(=O)o1`: the GFP response vs DMSO is 97.6% (inactive) in assay [1], 101% in assay [1] (setting [6]), 96.1% in assay [1] (setting [7]) and 100% (inactive) in assay [3]. Besides, the GFP response relative to DMSO was 144% (inactive) in assay [2], 139% in assay [2] (setting [8]) and 148% in assay [2] (setting [9]). Moreover, the GFP response, % of DMSO in assay [4] is 97% (inactive); in assay [5], 96.5% (inactive); in assay [5] (setting [6]), 99.7%; in assay [5] (setting [7]) it was 95.5%.

Consider `COc1cccc2c1Oc1ncccc1N(C(=O)CCC(=O)NCc1ccccc1F)C2`, for which the GFP response vs DMSO is 100% (inactive) in assay [1], 101% in assay [1] (setting [6]), 101% in assay [1] (setting [7]) and 135% (inactive) in assay [3]. The GFP response relative to DMSO was 142% (inactive) in assay [2], 147% in assay [2] (setting [8]) and 139% in assay [2] (setting [9]). Moreover, the GFP response, % of DMSO in assay [4] is 105% (inactive); in assay [5] it was 148% (inactive); in assay [5] (setting [6]), 150%; in assay [5] (setting [7]) it was 147%.

Turning to `CCc1ccccc1OCc1nnc(N)s1`, the GFP response vs DMSO in assay [1] was 101% (inactive); in assay [1] (setting [6]) it was 98.8%; in assay [1] (setting [7]), 102%; in assay [3], 101% (inactive). Further, the GFP response relative to DMSO in assay [2] was 98.2% (inactive); in assay [2] (setting [8]), 99.1%; in assay [2] (setting [9]), 97.3%. The GFP response, % of DMSO in assay [4] was 102% (inactive); in assay [5], 100% (inactive); in assay [5] (setting [6]), 101%; in assay [5] (setting [7]), 99.3%.
